Among the data in ChEMBL document CHEMBL1154872, “Design, synthesis, and biological evaluation of novel pyrimidine derivatives as CDK2 inhibitors” (Eur J Med Chem, 2010) are GI50 and IC50 values, retold here.

One test has as its system HCT-116. Description: Growth inhibition of human HCT116 cells after 2 days by sulforhodamine B assay. It counts as functional. The note with it: HCT-116, 48 h. The procedure, abridged:
(§1)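 Cells kept in RPMI 1640 with 10% FBS at 37 °C, 5% CO2; 1000 cells/well plated, compounds added next day at various concentrations, 2 days exposure. Fixed with 4% formalin 30 min, stained 0.1% SRB 30 min, acetic acid washes, dye eluted in 0.1 M Tris-HCl pH 8.0, A520 read. Triplicate, averaged; time-zero absorbance = 0%, untreated 2-day growth = 100%.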
A general note: The SRB assay estimates cell density from bound dye.

Test [1] concerns the target Epidermal growth factor receptor (Homo sapiens, UniProt P00533). Description: Inhibition of EGFR.
Test [2] deals with Cyclin-dependent kinase 2/cyclin A (Homo sapiens, UniProt P24941). The test can be described thus: Inhibition of human recombinant CDK2/cyclin A expressed in baculovirus-infected insect Sf21 cells after 10 mins.
For the next test, the system named is A-431. The test can be described thus: Growth inhibition of human A431 cells after 2 days by sulforhodamine B assay. It is filed as functional. The settings on record: A-431, 48 h. Summed up: as §1

Molecules are shown by their SMILES.

Epidermal growth factor receptor, sequence (P00533 whole entry): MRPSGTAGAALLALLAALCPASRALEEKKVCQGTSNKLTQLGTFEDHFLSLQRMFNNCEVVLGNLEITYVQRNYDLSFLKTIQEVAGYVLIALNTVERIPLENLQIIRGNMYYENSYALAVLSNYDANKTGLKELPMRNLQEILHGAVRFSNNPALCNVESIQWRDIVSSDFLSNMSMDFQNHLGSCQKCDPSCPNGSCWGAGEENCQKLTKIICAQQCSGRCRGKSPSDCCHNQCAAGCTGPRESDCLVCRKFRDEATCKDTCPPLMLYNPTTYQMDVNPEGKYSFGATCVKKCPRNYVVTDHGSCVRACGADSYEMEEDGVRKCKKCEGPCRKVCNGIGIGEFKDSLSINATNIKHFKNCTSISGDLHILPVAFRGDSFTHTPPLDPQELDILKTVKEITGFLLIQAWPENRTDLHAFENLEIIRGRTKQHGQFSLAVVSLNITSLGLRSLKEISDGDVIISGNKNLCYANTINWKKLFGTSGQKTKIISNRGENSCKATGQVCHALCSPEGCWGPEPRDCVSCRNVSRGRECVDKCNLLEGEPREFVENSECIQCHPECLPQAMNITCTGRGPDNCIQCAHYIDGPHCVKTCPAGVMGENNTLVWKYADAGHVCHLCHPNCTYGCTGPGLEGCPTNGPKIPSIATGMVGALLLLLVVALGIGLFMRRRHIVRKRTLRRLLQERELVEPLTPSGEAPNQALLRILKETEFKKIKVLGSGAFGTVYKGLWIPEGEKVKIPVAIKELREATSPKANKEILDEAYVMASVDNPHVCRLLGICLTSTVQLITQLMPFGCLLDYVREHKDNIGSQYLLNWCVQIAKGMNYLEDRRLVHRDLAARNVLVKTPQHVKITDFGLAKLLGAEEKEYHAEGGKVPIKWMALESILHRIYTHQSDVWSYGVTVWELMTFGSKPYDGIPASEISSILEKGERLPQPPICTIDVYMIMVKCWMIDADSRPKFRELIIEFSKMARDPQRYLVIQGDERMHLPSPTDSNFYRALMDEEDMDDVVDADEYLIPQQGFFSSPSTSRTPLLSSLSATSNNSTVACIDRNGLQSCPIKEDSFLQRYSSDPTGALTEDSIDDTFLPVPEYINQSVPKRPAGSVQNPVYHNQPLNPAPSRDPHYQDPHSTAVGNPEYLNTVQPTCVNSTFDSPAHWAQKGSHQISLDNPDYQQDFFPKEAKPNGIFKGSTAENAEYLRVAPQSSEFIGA

The term GI50 denotes the concentration at which growth is held to half of that of the control. Low readings indicate greater sensitivity of the cells, high ones lower sensitivity of the cells. As a reminder, the IC50 is the concentration that inhibits the measured activity by half. In the case of `CC1=C(C(=O)Nc2cccc([N+](=O)[O-])c2)C(c2ccc(O)cc2O)NC(Nc2ccc(S(=O)(=O)Nc3ncccn3)cc2)=N1` (centres undefined), the GI50 in the test with HCT-116 is 77.5 µM; in the test with A-431, 69.2 µM. Moreover, the IC50 in test [1] was 88.3 µM; in test [2], 57.5 µM.
For `CC1=C(C(=O)Nc2cccc([N+](=O)[O-])c2)C(c2ccc(O)cc2O)NC(Nc2ccc(S(=O)(=O)Nc3nc(C)cc(C)n3)cc2)=N1` (centres undefined) the same measures were 8.99 µM, 3.94 µM, 79.8 µM and 11.5 µM.
For `CC1=C(C(=O)Nc2cccc([N+](=O)[O-])c2)C(c2ccc(O)cc2O)NC(Nc2ccc(S(=O)(=O)Nc3cc(C)on3)cc2)=N1` (centres undefined) the same measures were 16.6 µM, 2.94 µM, above 100 µM and 0.9 µM.
The corresponding values for `CC1=C(C(=O)Nc2cccc([N+](=O)[O-])c2)C(c2ccc(O)cc2O)NC(NN2C(=O)/C(=C\c3cccs3)SC2=S)=N1` (centres undefined) are 4.5 µM, 2.78 µM, 80.6 µM and 0.3 µM.
`CC1=C(C(=O)Nc2cccc([N+](=O)[O-])c2)C(c2ccc(O)cc2O)NC(NN2C(=O)/C(=C\c3ccccc3)SC2=S)=N1` (centres undefined): the results for the GI50 in the test with HCT-116 and in the test on A-431 were 16.6 µM and 24.3 µM, respectively. Also, the IC50 in test [1] was above 100 µM; in test [2] it was 28.2 µM.
The corresponding values for `CC1=C(C(=O)Nc2cccc([N+](=O)[O-])c2)C(c2ccc(O)cc2O)NC(NN)=N1` (centres undefined) are 47.7 µM, 24.3 µM, 47.9 µM and above 100 µM.
For `CC1=C(C(=O)Nc2cccc([N+](=O)[O-])c2)C(c2ccc(O)cc2O)NC(NN2C(=O)/C(=C\c3ccco3)SC2=S)=N1` (centres undefined) the same measures were above 100 µM, 28.9 µM, 99.3 µM and 0.4 µM.
For `CC1=C(C(=O)Nc2cccc([N+](=O)[O-])c2)C(c2ccc(O)cc2O)NC(N/N=C/c2cccs2)=N1` (centres undefined) the same measures were 38.2 µM, 19.1 µM, above 100 µM and 22.9 µM.
Regarding `Cc1nc(S(=O)(=O)Cc2ccccc2)nc(-c2ccc(O)cc2O)c1C(=O)Nc1cccc([N+](=O)[O-])c1`, the GI50 with HCT-116 is 10.9 µM; in the test on A-431 it was 28.9 µM. Moreover, the IC50 is above 100 µM in test [1] and 0.9 µM in test [2].
On to `CC1=C(C(=O)Nc2cccc([N+](=O)[O-])c2)C(c2ccc(O)cc2O)NC(N/N=C/c2ccco2)=N1` (centres undefined), for which the GI50 in the test with HCT-116 came to 8.89 µM; in the test with A-431, 2.91 µM. Moreover, the figures for the IC50 in test [1] and in test [2] were above 100 µM and 3.8 µM, respectively.
The corresponding values for `CC1=C(C(=O)Nc2ccc(C)cc2)C(c2ccc(O)cc2O)NC(Nc2ccc([N+](=O)[O-])cc2Cl)=N1` (centres undefined) are 28.2 µM, 31.9 µM, 60.9 µM and 44.9 µM.
`CC1=C(C(=O)Nc2cccc([N+](=O)[O-])c2)C(c2ccc(O)cc2O)NC(NCc2ccccc2)=N1` (centres undefined): the results for the GI50 in the test on HCT-116 and in the test with A-431 were above 100 µM and 35.6 µM, respectively. In addition, the values for the IC50 in test [1] and in test [2] were above 100 µM and 46.8 µM, respectively.
Take `CC1=C(C(=O)Nc2cccc([N+](=O)[O-])c2)C(c2ccc(O)cc2O)NC(Nc2ccc([N+](=O)[O-])cc2Cl)=N1` (centres undefined): the GI50 was 10.9 µM in the test with HCT-116 and 3.94 µM in the test on A-431. The results for the IC50 in test [1] and in test [2] were above 100 µM and 8.1 µM, respectively.
The corresponding values for `Cc1ccc(NC(=O)c2c(C)nc(S(=O)(=O)Cc3ccccc3)nc2-c2ccc(O)cc2O)cc1` are 23.4 µM, 32 µM, above 100 µM and 48.3 µM.
For `CC1=C(C(=O)Nc2ccc(C)cc2)C(c2ccc(O)cc2O)NC(SCc2ccccc2)=N1` (centres undefined) the same measures were 14.5 µM, 20.8 µM, 93.5 µM and 25.4 µM.
As for `CC1=C(C(=O)Nc2cccc([N+](=O)[O-])c2)C(c2ccc(O)cc2O)NC(SCc2ccccc2)=N1` (centres undefined), the results for the 50% growth inhibitory concentration (GI50) in the test with HCT-116 and in the test with A-431 were 29 µM and above 100 µM, respectively. In addition, the figures for the IC50 in test [1] and in test [2] were 55.6 µM and 24.6 µM, respectively.
The corresponding values for `CC1=NN(C2=NC(C)=C(C(=O)Nc3cccc([N+](=O)[O-])c3)C(c3ccc(O)cc3O)N2)C(=O)/C1=C/c1ccco1` (centres undefined) are above 100 µM, 15.8 µM, above 100 µM and 10.3 µM.
For `CC1=NN(C2=NC(C)=C(C(=O)Nc3cccc([N+](=O)[O-])c3)C(c3ccc(O)cc3O)N2)C(=O)/C1=C/c1cccs1` (centres undefined) the same measures were 26.5 µM, 37.1 µM, above 100 µM and 3.1 µM.
The corresponding values for `CC1=C(C(=O)Nc2ccc(C)cc2)C(c2ccc(O)cc2O)NC(NCc2ccccc2)=N1` (centres undefined) are 66.7 µM, 42.7 µM, 23.5 µM and above 100 µM.
As for `COc1cccc2c1C(=O)c1c(O)c3c(c(O)c1C2=O)C[C@@](O)(C(=O)CO)C[C@@H]3O[C@H]1C[C@H](N)[C@H](O)[C@H](C)O1` [DOXORUBICIN], the GI50 with HCT-116 turned out to be 0.13 µM; with A-431, 0.18 µM.
`CC[C@H](CO)Nc1nc(NCc2ccccc2)c2c(n1)N(C(C)C)CN2` [RESCOVITINE]: the IC50 in test [2] amounted to 0.5 µM.
